Measured values as given in ChEMBL document CHEMBL1138395, “Adamantane sulfone and sulfonamide 11-beta-HSD1 Inhibitors” (Bioorg Med Chem Lett, 2007).
pIC50, pKi: −log10 of the molar value. One block for each compound: values may come before it.

Columns and labels:
[1] = biological target: 11-beta-hydroxysteroid dehydrogenase 1 (Mus musculus, UniProt P50172); experiment: Inhibition of mouse HSD1 assessed as interconversion of cortisone to cortisol
How it was run: (§1)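 Enzyme inhibition measured as blocking the interconversion between cortisone and cortisol by mouse HSD1 (reported as Ki) or mouse HSD2 (reported as IC50); values are means of at least two experiments.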

[2] = biological target: T1, 11-beta-hydroxysteroid dehydrogenase 1 (Homo sapiens, UniProt P28845); experiment: Inhibition of human HSD1 expressed in HEK cells; assay type: cell-based, HEK293
T1 sequence (P28845 whole entry): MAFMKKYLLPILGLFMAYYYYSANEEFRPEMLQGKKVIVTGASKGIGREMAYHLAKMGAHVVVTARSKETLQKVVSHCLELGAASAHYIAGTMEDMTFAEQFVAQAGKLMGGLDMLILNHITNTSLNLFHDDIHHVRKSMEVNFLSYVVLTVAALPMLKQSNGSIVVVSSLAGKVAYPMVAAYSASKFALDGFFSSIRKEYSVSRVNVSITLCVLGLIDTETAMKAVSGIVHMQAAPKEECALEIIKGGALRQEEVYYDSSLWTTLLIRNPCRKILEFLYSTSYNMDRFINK

[3] = Metabolic stability in mouse liver microsomes assessed as compound remaining after 30 mins; assay type: ADME, Microsome; conditions: read-out: Stability
How it was run: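 Test compound incubated with mouse liver microsomes for 30 min; percent of parent compound remaining afterward reported.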

[4] = biological target: T1, 11-beta-hydroxysteroid dehydrogenase 1; experiment: Inhibition of human HSD1 assessed as interconversion of cortisone to cortisol
[5] = biological target: T2, 11-beta-hydroxysteroid dehydrogenase type 2 (Mus musculus, UniProt P51661); experiment: Inhibition of mouse HSD2 assessed as interconversion of cortisone to cortisol; how it was run: as §1
T2 sequence (P51661 whole entry): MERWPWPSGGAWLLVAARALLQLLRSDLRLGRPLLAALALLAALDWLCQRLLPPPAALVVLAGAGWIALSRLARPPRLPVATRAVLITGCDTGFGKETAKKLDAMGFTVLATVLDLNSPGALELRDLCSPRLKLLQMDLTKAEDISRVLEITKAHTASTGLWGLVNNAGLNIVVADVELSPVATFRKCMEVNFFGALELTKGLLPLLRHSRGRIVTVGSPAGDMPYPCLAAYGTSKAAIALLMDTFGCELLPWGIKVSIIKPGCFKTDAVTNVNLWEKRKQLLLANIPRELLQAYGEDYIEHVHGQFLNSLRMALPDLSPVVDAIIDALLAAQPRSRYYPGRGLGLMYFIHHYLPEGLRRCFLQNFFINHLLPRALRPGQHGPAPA

[6] = biological target: T3, 11-beta-hydroxysteroid dehydrogenase type 2 (Homo sapiens, UniProt P80365); experiment: Inhibition of human HSD2 assessed as interconversion of cortisone to cortisol
T3 sequence (P80365 whole entry): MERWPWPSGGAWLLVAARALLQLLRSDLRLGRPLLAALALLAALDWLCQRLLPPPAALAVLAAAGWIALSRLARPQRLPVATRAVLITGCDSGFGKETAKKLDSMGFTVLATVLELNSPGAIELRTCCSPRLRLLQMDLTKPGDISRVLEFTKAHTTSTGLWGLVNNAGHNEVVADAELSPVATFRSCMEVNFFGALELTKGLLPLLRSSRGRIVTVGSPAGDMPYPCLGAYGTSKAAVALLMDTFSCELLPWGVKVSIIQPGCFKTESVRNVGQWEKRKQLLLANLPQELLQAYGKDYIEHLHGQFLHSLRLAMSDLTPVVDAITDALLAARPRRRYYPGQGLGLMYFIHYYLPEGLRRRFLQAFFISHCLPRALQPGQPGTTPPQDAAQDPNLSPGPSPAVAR

[7] = Plasma clearance in mouse at 10 mg/kg, iv; assay type: ADME, organism-based; parameters: dose 10 mg/kg, route intravenous
[8] = Metabolic stability in mouse liver microsomes assessed as intrinsic clearance; assay type: ADME, Microsome
How it was run: (§2)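 Intrinsic clearance (L/h/kg) determined from incubations with liver microsomes (mouse, monkey, human) or hepatocytes (mouse, monkey); values are means of three experiments.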

[9] = Metabolic stability in monkey liver microsomes assessed as intrinsic clearance; assay type: ADME, Macaca mulatta, Microsome; conditions: rhesus monkey; how it was run: as §2
Mus musculus [10] = experiment: Ex vivo inhibition of liver 11-beta-HSD1 in DIO mouse at 30 mg/kg, po after 7 hrs; assay type: functional
How it was run: (§3)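 DIO mice dosed orally at 30 mpk; animals killed 1, 7 and 16 h after the dose and liver, fat and brain taken. Ex vivo 11-β-HSD1 activity (cortisol levels) in tissue was measured and percent inhibition expressed relative to vehicle-dosed animals; means from two animals per point.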

[11] = Volume of distribution at steady state in mouse at 10 mg/kg; assay type: ADME, organism-based; parameters: dose 10 mg/kg; conditions: in vivo, read-out: Vdss
Mus musculus [12] = experiment: Ex vivo inhibition of brain 11-beta-HSD1 in DIO mouse at 30 mg/kg, po after 7 hrs; assay type: functional; how it was run: as §3
[13] = Volume of distribution at terminal phase in mouse at 10 mg/kg; assay type: ADME, organism-based; parameters: dose 10 mg/kg; conditions: in vivo, read-out: Vbeta
Mus musculus [14] = experiment: Ex vivo inhibition of fat 11-beta-HSD1 in DIO mouse at 30 mg/kg, po after 7 hrs; assay type: functional; how it was run: as §3
[15] = Oral bioavailability in monkey at 2.5 mg/kg; assay type: ADME, organism-based, Macaca mulatta; conditions: rhesus monkey, in vivo
Mus musculus [16] = experiment: Ex vivo inhibition of liver 11-beta-HSD1 in DIO mouse at 30 mg/kg, po after 1 hr; assay type: functional; how it was run: as §3
Mus musculus [17] = experiment: Ex vivo inhibition of fat 11-beta-HSD1 in DIO mouse at 30 mg/kg, po after 1 hr; assay type: functional; how it was run: as §3
[18] = AUC in mouse at 10 mg/kg, po; assay type: ADME, organism-based; parameters: dose 10 mg/kg, route oral; conditions: plasma
Mus musculus [19] = experiment: Ex vivo inhibition of fat 11-beta-HSD1 in DIO mouse at 30 mg/kg, po after 16 hrs; assay type: functional; how it was run: as §3
Mus musculus [20] = experiment: Ex vivo inhibition of brain 11-beta-HSD1 in DIO mouse at 30 mg/kg, po after 16 hrs; assay type: functional; how it was run: as §3
[21] = Plasma clearance in monkey at 2.5 mg/kg, iv; assay type: ADME, organism-based, Macaca mulatta; parameters: dose 2.5 mg/kg, route intravenous; conditions: rhesus monkey
[22] = Oral bioavailability in mouse at 10 mg/kg; assay type: ADME, organism-based; conditions: in vivo
[23] = Metabolic stability in human liver microsomes assessed as intrinsic clearance; assay type: ADME, Microsome; how it was run: as §2
[24] = Metabolic stability in monkey hepatocytes assessed as intrinsic clearance; assay type: ADME, cell-based, Macaca mulatta, Liver, Hepatocyte; conditions: rhesus monkey; how it was run: as §2
Mus musculus [25] = experiment: Ex vivo inhibition of brain 11-beta-HSD1 in DIO mouse at 30 mg/kg, po after 1 hr; assay type: functional; how it was run: as §3
[26] = AUC in monkey at 2.5 mg/kg, po; assay type: ADME, organism-based, Macaca mulatta; parameters: dose 2.5 mg/kg, route oral; conditions: rhesus monkey, plasma
[27] = Volume of distribution at steady state in monkey at 2.5 mg/kg; assay type: ADME, organism-based, Macaca mulatta; parameters: dose 2.5 mg/kg; conditions: rhesus monkey, in vivo, read-out: Vdss
[28] = Volume of distribution at terminal phase in monkey at 2.5 mg/kg; assay type: ADME, organism-based, Macaca mulatta; parameters: dose 2.5 mg/kg; conditions: rhesus monkey, in vivo, read-out: Vbeta
[29] = Half life in monkey at 2.5 mg/kg, iv; assay type: ADME, organism-based, Macaca mulatta; parameters: dose 2.5 mg/kg, route intravenous; conditions: rhesus monkey, in vivo
[30] = Half life in mouse at 10 mg/kg, iv; assay type: ADME, organism-based; parameters: dose 10 mg/kg, route intravenous; conditions: in vivo
Mus musculus [31] = experiment: Ex vivo inhibition of liver 11-beta-HSD1 in DIO mouse at 30 mg/kg, po after 16 hrs; assay type: functional; how it was run: as §3
[32] = Metabolic stability in mouse hepatocytes assessed as intrinsic clearance; assay type: ADME, cell-based, Liver, Hepatocyte; how it was run: as §2

11-beta-hydroxysteroid dehydrogenase 1 (Mus musculus, UniProt P50172), sequence (P50172 whole entry): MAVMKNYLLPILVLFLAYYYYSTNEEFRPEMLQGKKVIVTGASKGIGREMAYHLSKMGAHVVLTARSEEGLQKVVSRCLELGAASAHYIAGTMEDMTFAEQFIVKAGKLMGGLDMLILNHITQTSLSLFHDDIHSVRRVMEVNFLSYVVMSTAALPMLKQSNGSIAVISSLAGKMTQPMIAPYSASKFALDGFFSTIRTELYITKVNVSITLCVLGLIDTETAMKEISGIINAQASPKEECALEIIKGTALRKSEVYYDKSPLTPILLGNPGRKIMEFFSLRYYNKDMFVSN

SMILES: CC(C)(Oc1ccc(F)cc1Cl)C(=O)N[C@H]1C2CC3CC1C[C@](S(=O)(=O)CCCN1CCOCC1)(C3)C2
pKi [1]: 7.42
pIC50 [2]: 6.30
remaining at 0.5 h [3]: < 1%
pKi [4]: 6.96
pIC50 [5]: 4.06
pIC50 [6]: 4.82

SMILES: CC(C)(Oc1cccc(Cl)c1)C(=O)N[C@H]1C2CC3CC1C[C@](S(C)(=O)=O)(C3)C2
pKi [1]: 8.00
remaining at 0.5 h [3]: 7%
pIC50 [5]: < 4.00

SMILES: CC(C)(Oc1ccc(Cl)cc1F)C(=O)N[C@H]1C2CC3CC1C[C@](S(C)(=O)=O)(C3)C2
pKi [1]: 8.10
remaining at 0.5 h [3]: 63%
pIC50 [5]: < 4.00

SMILES: CC(C)(Oc1ccccc1)C(=O)N[C@H]1C2CC3CC1C[C@](S(N)(=O)=O)(C3)C2
pKi [1]: 7.89
remaining at 0.5 h [3]: 62%
pIC50 [5]: < 4.00

Continued, in another order:

pKi [1]: 8.70
pIC50 [2]: 7.08
remaining at 0.5 h [3]: 36%
pKi [4]: 8.40
pIC50 [5]: < 4.00
pIC50 [6]: 5.26
SMILES: CC(C)(Oc1ccccc1Cl)C(=O)N[C@H]1C2CC3CC1C[C@](S(N)(=O)=O)(C3)C2

pKi [1]: 8.15
pIC50 [2]: 6.16
pKi [4]: 7.70
pIC50 [5]: < 4.00
pIC50 [6]: < 4.00
SMILES: COc1cc(F)ccc1OC(C)(C)C(=O)N[C@H]1C2CC3CC1C[C@](S(C)(=O)=O)(C3)C2

pKi [1]: 8.40
clearance [7]: 18.3 mL/min/kg
remaining at 0.5 h [3]: 57%
CLint scaled [8]: 100 mL/min/kg
CLint scaled [9]: 25 mL/min/kg
Vd [11]: 1.5 L/kg
Vd [13]: 1.7 L/kg
bioavailability [15]: 109%
AUC [18]: 8900 ng·h/mL
clearance [21]: 6.67 mL/min/kg
bioavailability [22]: 100%
CLint scaled [23]: 26.7 mL/min/kg
CLint scaled [24]: 1.67 mL/min/kg
pIC50 [5]: < 4.00
AUC [26]: 6810 ng·h/mL
Vd [27]: 2.7 L/kg
Vd [28]: 3.1 L/kg
half-life [29]: 5.1 h
half-life [30]: 1 h
CLint scaled [32]: 3.33 mL/min/kg
SMILES: CC(C)(Oc1ccc(F)cc1Cl)C(=O)N[C@H]1C2CC3CC1C[C@](S(C)(=O)=O)(C3)C2
inhibition in vivo at 30 mg/kg (Mus musculus [10]): 95%
inhibition in vivo at 30 mg/kg (Mus musculus [12]): 90%
inhibition in vivo at 30 mg/kg (Mus musculus [14]): 93%
inhibition in vivo at 30 mg/kg (Mus musculus [16]): 95%
inhibition in vivo at 30 mg/kg (Mus musculus [17]): 87%
inhibition in vivo at 30 mg/kg (Mus musculus [19]): 86%
inhibition in vivo at 30 mg/kg (Mus musculus [20]): 77%
inhibition in vivo at 30 mg/kg (Mus musculus [25]): 90%
inhibition in vivo at 30 mg/kg (Mus musculus [31]): 89%

pKi [1]: 8.15
pIC50 [5]: < 4.00
SMILES: CCS(=O)(=O)[C@]12CC3CC(C1)[C@@H](NC(=O)C(C)(C)Oc1ccc(F)cc1Cl)C(C3)C2

pKi [1]: 8.40
pIC50 [2]: 6.52
remaining at 0.5 h [3]: 59%
pKi [4]: 8.10
pIC50 [5]: < 4.00
pIC50 [6]: 5.48
SMILES: CC(C)(Oc1ccc(F)cc1Cl)C(=O)N[C@H]1C2CC3CC1C[C@](S(=O)(=O)CC(N)=O)(C3)C2

pKi [1]: 8.10
remaining at 0.5 h [3]: 70%
pIC50 [5]: < 4.00
SMILES: CC(C)(Oc1ccc(Cl)cc1)C(=O)N[C@H]1C2CC3CC1C[C@](S(C)(=O)=O)(C3)C2
